Published values collected from several papers.
Each line is one published result; the experiments were not run side by side.

Structure (SMILES)	technique	medium	time	pH	logD
C[C@]1(C(=O)O)CSC(c2ccc(OCCCC(=O)O)cc2O)=N1	shake flask	aqueous buffer	–	pH 7.4	-2.21
COC(=O)[C@H](Cc1c[nH]cn1)NC(=O)CN(CCCc1ccccc1)CC(=O)O	shake flask	PBS	2 h	pH 7.4	-0.78
CCCCc1nc2c(N)nc3ccccc3c2n1Cc1ccc(CN)cc1	shake flask	PBS	–	pH 7.4	0.42
COc1ccn2c(Nc3ccccc3F)c(-c3ccncn3)nc2c1	–	–	–	pH 7.4	2.5
Cc1c(C(=O)N[C@@H]2CCCC[C@H]2O)nc(-c2ccc(Cl)cc2Cl)n1-c1ccc(OS(=O)(=O)CCC(F)(F)F)cc1 (relative stereo)	shake flask	aqueous buffer	–	pH 7.4	> 4.4
COc1ccc2cc(CCC[18F])ccc2c1	shake flask	aqueous buffer	–	pH 7.4	2.46
Cc1c(C(=O)NN2CCCCC2)nc(-c2ccc(Cl)cc2Cl)n1-c1ccc(OS(=O)(=O)CCCC(F)(F)F)cc1	shake flask	aqueous buffer	–	pH 7.4	5.3
COC(=O)CN(CCCc1ccccc1)CC(=O)N[C@@H](Cc1c[nH]cn1)c1nc(C)no1	shake flask	PBS	2 h	pH 7.4	1.52
O=C(C1CCN(c2nnnn2-c2ccccc2)CC1)N1CCCc2c(Cl)cccc21	shake flask	PBS	–	pH 7.4	3.6
Cc1c(C(=O)N[C@H]2CCCC[C@H]2N)nc(-c2ccc(Cl)cc2Cl)n1-c1ccc(OS(=O)(=O)CCC(F)(F)F)cc1 (racemic)	shake flask	aqueous buffer	–	pH 7.4	3.35
COC(=O)CN(CC(=O)N[C@@H](Cc1c[nH]cn1)C(=O)OC)Cc1ccccc1	shake flask	PBS	2 h	pH 7.4	0.82
C[C@]1(C(=O)O)CSC(c2ccc(OCCCCCC(=O)O)cc2O)=N1	shake flask	aqueous buffer	–	pH 7.4	-1.9
CN1CCN(c2ccc3nc(-c4ccc5nc(-c6ccc(OCCCCNC(=O)[C@H](N)CS)cc6)[nH]c5c4)[nH]c3c2)CC1	shake flask	PBS	–	pH 7.4	2
Cc1c(C(=O)N[C@H]2CCC[C@H](O)C2)nc(-c2ccc(Cl)cc2Cl)n1-c1ccc(OS(=O)(=O)CCC(F)(F)F)cc1 (relative stereo)	shake flask	aqueous buffer	–	pH 7.4	4.6
O=C(O)C1=Cc2cc3ccc(cc4nc(cc5c(-c6ccccc6)c(C(=O)O)c(c(C(=O)O)c1n2)n5C(=O)O)C=C4)[nH]3	shake flask	aqueous buffer	–	pH 9	0.0277
CN1CCN(c2ccc3nc(-c4ccc5nc(-c6ccc(OCCCCNC(=S)Nc7ccc(CC(CN(CCN(CC(=O)O)CC(=O)O)CC(=O)O)N(CC(=O)O)CC(=O)O)cc7)cc6)[nH]c5c4)[nH]c3c2)CC1 (stereo not shown)	shake flask	PBS	–	pH 7.4	-1.4
CC(C)Cc1ccc(C(C)C(=O)O)cc1 (stereo not shown)	shake flask	aqueous buffer	–	pH 7.5	0.94
CNC(=O)[C@H](Cc1c[nH]cn1)NC(=O)CN(CCCc1ccccc1)CC(=O)OC	shake flask	PBS	2 h	pH 7.4	1.07
Cc1c(C(=O)NN2CCCCC2)nc(-c2ccc(Cl)cc2Cl)n1-c1ccc(OS(=O)(=O)CCCF)cc1	shake flask	aqueous buffer	–	pH 7.4	4.15
C[C@]1(C(=O)O)CSC(c2ccc(OCC(=O)O)cc2O)=N1	shake flask	aqueous buffer	–	pH 7.4	-1.98
CC(C)CN(C[C@@H](O)[C@H](Cc1ccccc1)NC(=O)O[C@H]1CO[C@H]2OCC[C@H]21)S(=O)(=O)c1ccc(N)cc1	shake flask	PBS	–	pH 5	2.8
O=C(O)c1ccc(-n2nc(-c3ccccc3O)nc2-c2ccccc2O)cc1	shake flask	PBS	–	pH 7.4	0.9
CCCS(=O)(=O)Oc1ccc(-n2c(-c3ccc(Cl)cc3Cl)nc(C(=O)NN3CCCCC3)c2C)cc1	shake flask	aqueous buffer	–	pH 7.4	4.6
O=C(O)CN(CCCc1ccccc1)CC(=O)N[C@@H](Cc1c[nH]cn1)C(=O)NCc1ccccc1	shake flask	PBS	2 h	pH 7.4	-0.58
CCCCS(=O)(=O)Oc1ccc(-n2c(-c3ccc(Cl)cc3Cl)nc(C(=O)NN3CCCCC3)c2C)cc1	shake flask	aqueous buffer	–	pH 7.4	5.1
CCC1=C(C)C2=NC1=Cc1c(C)c(CC)c3[n]1[Fe][n]1c(c(C)c(CCC(=O)O)c1=CC1=NC(=C3)C(C)=C1CCC(=O)O)=C2	shake flask	aqueous buffer	–	pH 9	0.552
Cc1c(C(=O)NN2CCCCC2)nc(-c2ccc(Cl)cc2Cl)n1-c1ccc(OS(=O)(=O)CCC(C)C)cc1	shake flask	aqueous buffer	–	pH 7.4	5.3
O=C(NCCN1CCCC1)c1cc(-c2ccc(CN3CCOCC3)cc2)nc2ccc(F)cc12	shake flask	aqueous buffer	–	pH 7.4	2.5
